The EternaBench riboswitch data

Tested on: MS2 coat protein
Experiment: apparent Kd, MS2 coat protein; higher = weaker binding; RNA-MaP array; FMN 200 µM where present
Method in brief: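 Designs were transcribed by stalled E. coli RNA polymerase on Illumina sequencing-chip clusters. They were titrated with SNAP-549-labelled MS2 coat protein from 0.7 or 1.5 nM, doubling to 3 µM, without and then with constant ligand. Buffer: 100 mM Tris-HCl pH 7.5, 80 mM KCl, 4 mM MgCl2, BSA, DTT, yeast tRNA, Tween-20. Green signal was normalised to red-channel RNA signal and control-cluster median Fmax. Apparent Kd is the median of filtered per-cluster binding-curve fits.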

[1] = designed as: OFF switch for flavin mononucleotide, no ligand
[2] = ligand present: flavin mononucleotide, designed as: OFF switch for flavin mononucleotide
[3] = designed as: ON switch for flavin mononucleotide, no ligand
[4] = ligand present: flavin mononucleotide, designed as: ON switch for flavin mononucleotide

| Sequence | apparent Kd [1] | apparent Kd [2] | apparent Kd [3] | apparent Kd [4] |
| --- | --- | --- | --- | --- |
| CAAUUUAUAGCAGGAUAUACAAUACAAUGAUUAGUAGAAGGGUUUAAUACAUGAGGAUCACCCAUGUCAUGUGUCAUAAUAACC | 31.2 nM | 23.5 nM | – | – |
| UGGUACAUCGGAGGAUAUCAUGUAAAUACAUGAGGAUCACCCAUGUCGAUGGAGACAUCGGAGAUUGAGAAGGCCGAUGUACCU | – | – | 480 nM | 23.4 nM |
| AAGGAUCGAGGAUAUACAUAGAUACAGAUACAUGUAUACGUACAUGAGGAUCACCCAUGUAGAAGGCGAUCAUA | 37.1 nM | 214 nM | – | – |
| AGUAAGAUGCAGAAGGUGUCAGCGAGAGCUGUACAUGAGGAUCACCCAUGUUGUCGGUGACGACACAAGGAUAUGCAUCUUACA | – | – | 24.7 nM | 6.28 nM |
| AAUAACAGAGGAUAUACUAUUUUAUGUGUUUGUUAUUUUAAACAUGAGGAUCACCCAUGUAGAAGGCUGAUUGA | 46.7 nM | 46.6 nM | – | – |
| ACUAUACGAGGAUAUACUGACGGGCCUCAGGCGUCCAUGAGACAUGAGGAUCACCCAUGUAGAAGGCGUAUACU | 174 nM | 52 nM | – | – |
| AGAUACUACGAGAAGGACAUGAGGAUCACCCAUGUAACCAGUAUCUGGAAUGUAGGAUAUCGUAGUAUCAGGAUCGUGAGAUCA | 9.91 nM | 32.9 nM | – | – |
| AUCUUGUAAGGAUAUCUUACAAGUGACUUCGGUCACAGUUAAGAGAAGGUACAUGAGGAUCACCCAUGUAUAAC | 26.4 nM | 23 nM | – | – |
| GGAUGACAAAGUCAUCCAAUUCGAACAUGAGGAUCACCCAUGUAGGAUAUCGUACUCAAAGAGUACGAGAAGGACAUGUGCUUU | 40.3 nM | 154 nM | – | – |
| GUCAAGCUAGGAUAUACAUGAGGAUCACCCAUGUUAUCCUCGUGGGCAGUUUCUUCAUGUAGAAGGAGCAAAGG | 38 nM | 16.6 nM | – | – |
| AAGCUCGUGUGAGGAUAUGCCGCCGUUUCGGCUGCAGAAGGUGCUACGUUACAUGAGGAUCACCCAUGUCUCUGUUGUUUCGUG | – | – | 23 nM | 22.3 nM |
| AAGAAAGAAACGUAGGAUAUCAAGAAUAUAACAUGAGGAUCACCCAUGUAAAUACGAAAGUAUAAUGAGAAGGAUGGAUGAUCUUC | – | – | 102 nM | 83.4 nM |
| AAGUGGUUUAUAUAUUUAGAUAUCAGAAGGCGUGACAUGAGGAUCACCCAUGUGGACUAACAUGACGAGGAUAUGACUAAUUGU | 30.4 nM | 39.8 nM | – | – |
| GUUAACGCAUGAGGAUAUGCUCACAUUUCAAGAGCAGAAGGUAUGUCUAUAGACAUGAGGAUCACCCAUGUAUUUAUCAUUGAA | – | – | 166 nM | 42.5 nM |
| GUACUGUAGUGAGGAUAUACGAGAACGAUAGUUCGGCGAUCCAUAUAUACAUGAGGAUCACCCAUGUAGAAGGCACUUCAGUAC | 9.3 nM | 108 nM | – | – |
| UGGUACUAGGGAGGAUAUGGGAAGAUACAUGAGGAUCACCCAUGUUUAAGAAUGCCGAGAGGCACCUAGAAGGCCCUAGUACCU | – | – | 21.1 nM | 5.36 nM |
| UAUAUAUAGUAAGGAUAUGUAUAUAUUUUAUUAACAGAAGGUACUGACAUGAGGAUCACCCAUGUUUUAGUGUGGGCAUGUAGA | 76.7 nM | 100 nM | – | – |
| GACUUCUCUGAGGAUAUUGCAUCAUACGAUUUAUAAGAAGGCAGAACAUGAGGAUCACCCAUGUGGGUUUCUAG | 59 nM | 108 nM | – | – |
| UGAACUAUGUAGAAGGCCCACAUUUAUAUGUAGGGAGGAUAUACAUGAGGAUCACCCAUGUAAAGAGCAAGAGGAUUUGACAGA | 10.7 nM | 19.6 nM | – | – |
| AAAAAGGGAGGAUAUACAUGAGUAGAUCGUGUAAAAAAAAUACAUGAGGAUCACCCAUGUAGAAGGCCCAAAAA | 231 nM | 88.2 nM | – | – |
| UGGGUAAGUGUAGGAUAUUUAUAUUAAUAGUAUGGAGAAGGACAUGAGGAUCACCCAUGUACAGGGAGUUACCCAUUUCCUCUC | 778 nM | 1200 nM | – | – |
| GAGGAGUCAGGAUAUCGGGAAAGGUUGAGGAAGAGAAGAAGCGAGAAGGGACAUGAGGAUCACCCAUGUAGAAG | 52.4 nM | 47 nM | – | – |
| UCGAUGCUAGGAUAUACUAAUACAACUACUGUAGUGUCUUCACAUGAGGAUCACCCAUGUAGAAGGAGCAUAUA | 26.3 nM | 20.3 nM | – | – |
